Data set [1] deals with Trypanosoma brucei brucei. Put plainly: Trypanocidal activity against bloodstream form of Trypanosoma brucei brucei 427 after 72 hrs by Alamar blue assay. Format: functional, organism-based. As to conditions: Trypanosoma brucei, 427, 72 h. In short, it runs like this: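 Bloodstream-form T. b. brucei strain 427 grown at 37°C in HMI9 with 10% fetal calf serum and 2.5 µg ml-1 G418, exposed to serially diluted compounds for 72 h. Viability read by Alamar Blue. Four replicates; EC50 ± standard deviation and slope factor from curve fitting.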
(Alamar Blue is a resazurin reagent that responds to reducing activity.)

The subject of another data set is HeLa. Description: Cytotoxicity against human HeLa cells after 65 hrs by Alamar blue assay. Format: cell-based.
Data set [2] can be described thus: Selectivity index, ratio of EC50 for human HeLa cells to EC50 for bloodstream form of Trypanosoma brucei brucei 427. It counts as toxicity, cell-based. As to conditions: read-out: Ratio EC50.
In data set [3] the test system is Trypanosoma brucei. Description: Trypanocidal activity against bloodstream form of N-(4-(allyloxy)-3-(trifluoromethyl)phenyl)-5-nitrofuran-2-carboxamide-resistant Trypanosoma brucei after 72 hrs by Alamar blue assay. It counts as functional, organism-based.
Data set [4] can be described thus: Selectivity ratio of EC50 for bloodstream form of nifurtimox-resistant Trypanosoma brucei to EC50 for bloodstream form of wild type Trypanosoma brucei brucei 427. Format: functional.
In data set [5] the test system is Trypanosoma brucei rhodesiense. Description: Trypanocidal activity against Trypanosoma brucei rhodesiense Z310 after 72 hrs by Alamar blue assay. As to conditions: Z310, 72 h. It counts as functional, organism-based. In short, it runs like this:
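T. b. rhodesiense strain Z310 cultured at 37°C in HMI9 with 10% fetal calf serum, without G418, and exposed to compounds for 72 h. Alamar Blue viability read-out. Four replicates; EC50 ± standard deviation from curve fitting.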

Data set [6] concerns Trypanosoma brucei. Put plainly: Antitrypanosomal activity against trypomastigote form of Trypanosoma brucei. It counts as functional, organism-based. Summed up:
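Bloodstream-form T. b. brucei strain 427 grown at 37°C in HMI9 with 10% fetal calf serum and 2.5 μg ml-1 G418; viability read by Alamar Blue after 72 h compound exposure. Four replicates, EC50 ± standard deviation and slope factor from curve fitting.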

Data set [7] has as its system Trypanosoma brucei brucei. Put plainly: Ratio of nifurtimox EC50 to compound EC50 for bloodstream form of wild type Trypanosoma brucei brucei 427. It counts as functional.
Data set [8] is described as follows: Selectivity ratio of EC50 for bloodstream form of N-(4-(allyloxy)-3-(trifluoromethyl)phenyl)-5-nitrofuran-2-carboxamide-resistant Trypanosoma brucei to EC50 for bloodstream form of wild type Trypanosoma brucei brucei 427. It counts as functional.
The subject of data set [9] is Trypanosoma brucei. Description: Trypanocidal activity against bloodstream form of nifurtimox-resistant Trypanosoma brucei after 72 hrs by Alamar blue assay. It counts as functional, organism-based.

Each structure is given as a SMILES string.

By EC50 is commonly meant the concentration needed to bring the measured effect to its halfway point.

With `O=C(NC1CCCCC1)c1ccc([N+](=O)[O-])o1`, the values for the EC50 (in data set [1]; in the data set with HeLa) were 0.231 µM and more than 20 µM, respectively. Further, the selectivity ratio in data set [2] is more than 86.
Regarding `CCc1cc(C(N)=O)c(NC(=O)c2ccccc2[N+](=O)[O-])s1`, the EC50 in data set [1] is 26.1 µM; with HeLa, more than 20 µM.
Consider `O=C(Nc1ccccc1)c1ccco1`, for which the EC50 (in [1]; in the data set on HeLa) was more than 20 µM throughout.
For the molecule `CCc1cc(C(N)=O)c(NC(=O)c2cccc([N+](=O)[O-])c2)s1`, the EC50 in data set [1] is 2.6 µM; with HeLa it was more than 20 µM. The selectivity ratio in data set [2] is more than 8.
`O=C(Nc1cc(C(F)(F)F)cc(C(F)(F)F)c1)c1ccc([N+](=O)[O-])o1`: the values for the EC50 (in [1]; in the data set on HeLa) were 0.128 µM and more than 10 µM, respectively. Moreover, the selectivity ratio in data set [2] was more than 78.
On to `C=CCOc1ccc(NC(=O)c2ccc([N+](=O)[O-])o2)cc1`, for which the EC50 in data set [1] is 0.00773 µM; in the data set on HeLa, more than 20 µM. The selectivity ratio in [2] is more than 258.
Take `CCc1cc(C(N)=O)c(NC(=O)c2n[nH]cc2[N+](=O)[O-])s1`: the EC50 in data set [1] was more than 300 µM; in the data set with HeLa, more than 20 µM.
With `O=C(NCc1ccccn1)c1ccc([N+](=O)[O-])o1`, the EC50 is 0.291 µM in data set [1] and more than 20 µM in the data set on HeLa. The selectivity ratio in data set [2] is more than 68.
Take `CCc1cc(C(N)=O)c(NC(=O)c2ccc([N+](=O)[O-])cc2)s1`: the EC50 (in data set [1]; in the data set with HeLa) was more than 20 µM in each case.
On to `CCc1cc(C(=O)OC)c(NC(=O)c2ccc([N+](=O)[O-])o2)s1`, for which the EC50 in [1] is 0.021 µM; with HeLa, more than 20 µM. Further, the selectivity ratio in [2] is more than 950.
`N=C(N)c1ccc(OCCCCCOc2ccc(C(=N)N)cc2)cc1` [PENTAMIDINE]: the EC50 in the data set on Trypanosoma brucei [3] turned out to be 0.0011 µM. Also, the Ratio EC50 in data set [4] was determined as 2.
Regarding `CCOC(=O)c1ccsc1NC(=O)c1ccc([N+](=O)[O-])o1`, the values for the EC50 (in [1]; with HeLa) were 0.0723 µM and more than 20 µM, respectively. Further, the selectivity ratio in data set [2] is more than 278.
Turning to `CCc1cc(C(N)=O)c(N)s1`, the EC50 is 32.6 µM in [1] and more than 20 µM in the data set with HeLa.
Consider `O=C(Nc1ccc(C(F)(F)F)cc1)c1ccc([N+](=O)[O-])o1`, for which the figures for the 50% effective concentration (EC50) (in data set [5]; in [1]; in the data set with HeLa) were 0.159 µM, 0.126 µM and more than 20 µM, respectively. In addition, the selectivity ratio in data set [2] is more than 158.
In the case of `Cc1csc(N)c1C(N)=O`, the concentration for a half-maximal effect (EC50) in [1] is 65.1 µM; in the data set on HeLa it was more than 20 µM.
Consider `COc1ccc(NC(=O)c2ccc([N+](=O)[O-])o2)cc1C`, for which the figures for the EC50 (in data set [1]; in the data set with HeLa) were 0.038 µM and more than 20 µM, respectively. In addition, the selectivity ratio in data set [2] was more than 525.
Turning to `CCc1cc(C(=O)NCCO)c(NC(=O)c2ccc([N+](=O)[O-])o2)s1`, the EC50 is 0.0796 µM in data set [1] and more than 20 µM with HeLa. Besides, the selectivity ratio in data set [2] is more than 253.
Consider `COC(=O)c1ccc([N+](=O)[O-])o1`, for which the 50% effective concentration (EC50) is 67 µM in [1] and more than 20 µM with HeLa.
In the case of `O=C(Nc1cccc(Br)c1)c1ccc([N+](=O)[O-])o1`, the EC50 in [1] was 0.104 µM; with HeLa it was more than 20 µM. The selectivity ratio in data set [2] was more than 192.
In the case of `COc1cc(NC(=O)c2ccc([N+](=O)[O-])o2)cc(C(F)(F)F)c1`, the EC50 in data set [1] is 0.0266 µM; with HeLa, more than 20 µM. Also, the selectivity ratio in [2] was more than 752.
`CCNC(=O)c1cc(CC)sc1NC(=O)c1ccc([N+](=O)[O-])o1`: the results for the EC50 (in [5]; in data set [1]; with HeLa) were 0.202 µM, 0.147 µM and more than 20 µM, respectively. Also, in data set [2], the selectivity ratio is more than 136.
`COc1ccc(NC(=O)c2ccc([N+](=O)[O-])o2)cc1`: the EC50 in data set [1] is 0.0765 µM; in the data set with HeLa, more than 20 µM. Moreover, the selectivity ratio in [2] is more than 261.
`CCCCc1cc(C(=O)OCC)c(NC(=O)c2ccc([N+](=O)[O-])o2)s1`: the EC50 is 0.125 µM in data set [1] and more than 20 µM in the data set on HeLa. Also, the selectivity ratio in [2] was more than 160.
The like results for `O=C(NCc1cccc(C(F)(F)F)c1)c1ccc([N+](=O)[O-])o1` were, in that order, 0.0174 µM, more than 20 µM and more than 1150.
With `CCCCOC(=O)c1cc(CC)sc1NC(=O)c1ccc([N+](=O)[O-])o1`, the EC50 in data set [1] was 0.0326 µM; in the data set with HeLa, more than 20 µM. For the same molecule, the selectivity ratio in data set [2] is more than 625.
Molecule `O=C(NNC(=O)c1ccc([N+](=O)[O-])o1)c1ccc2ccccc2c1` yielded an EC50 with Trypanosoma brucei [6] of 0.13 µM.
On to `COc1ccc(NC(=O)c2ccc([N+](=O)[O-])o2)cc1C(F)(F)F`, for which the EC50 in data set [1] is 0.0078 µM; in the data set with HeLa, more than 20 µM. Besides, in [2], the selectivity ratio is more than 2560.
The like results for `O=C(Nc1ccc(Cl)cc1)c1ccc([N+](=O)[O-])o1` were, in that order, 0.412 µM, more than 20 µM and more than 48.
Turning to `C=CCOc1ccc(N(CC=C)C(=O)c2ccc([N+](=O)[O-])o2)cc1C(F)(F)F`, the EC50 in data set [1] is 2.2 µM; in the data set on HeLa it was more than 20 µM. The selectivity ratio in [2] was more than 9.
With `O=C(Nc1cccc(C(F)(F)F)c1)c1ccc([N+](=O)[O-])o1`, the half-maximal effective concentration (EC50) in [5] was 0.0094 µM; in data set [1], 0.00469 µM; in the data set with HeLa, more than 20 µM. Besides, the selectivity ratio in data set [2] was more than 4450.
In the case of `COc1cccc(NC(=O)c2ccc([N+](=O)[O-])o2)c1`, the results for the EC50 (in data set [1]; in the data set on HeLa) were 0.0586 µM and more than 20 µM, respectively. Further, the selectivity ratio in [2] is more than 345.
`CCOC(=O)c1cc(CC)sc1NC(=O)c1ccc([N+](=O)[O-])o1`: the EC50 is 0.0442 µM in data set [5], 0.0313 µM in data set [1] and more than 20 µM in the data set with HeLa. In addition, the “Ratio EC50” value in [7] is reported as 100. For the same molecule, the selectivity ratio in [2] was more than 640.
For `COC(=O)c1ccc(NC(=O)c2ccc([N+](=O)[O-])o2)cc1`, the EC50 in data set [1] is 0.68 µM; in the data set on HeLa, more than 20 µM. Besides, the selectivity ratio in [2] is more than 29.
For the molecule `CCOC(=O)c1cc(CC)sc1NC(=O)c1ccco1`, the EC50 (in [1]; in the data set with HeLa) was more than 20 µM each time.
As to `CCc1cc(C(N)=O)c(NCc2ccc([N+](=O)[O-])o2)s1`, the values for the EC50 (in data set [1]; in the data set on HeLa) were 5.3 µM and more than 20 µM, respectively. Moreover, the selectivity ratio in data set [2] is more than 4.
Turning to `O=[N+]([O-])c1ccc(CNc2ccccc2)o1`, the EC50 in [1] is 113 µM; with HeLa it was more than 20 µM.
With `O=C(Nc1cccs1)c1ccc([N+](=O)[O-])o1`, the EC50 in data set [1] was 0.0626 µM; in the data set on HeLa, more than 20 µM. Besides, the selectivity ratio in data set [2] is more than 322.
With `CCCCNC(=O)c1cc(CC)sc1NC(=O)c1ccc([N+](=O)[O-])o1`, the EC50 in [1] is 0.336 µM; with HeLa, more than 20 µM. The selectivity ratio in data set [2] was more than 60.
The like results for `O=C(Nc1ccccc1)c1ccc([N+](=O)[O-])o1` were, in that order, 0.0281 µM, more than 20 µM and more than 710.
On to `CC1CS(=O)(=O)CCN1/N=C/c1ccc([N+](=O)[O-])o1` (stereo not given) [NIFURTIMOX], for which the EC50 turned out to be 7.3 µM in the data set on Trypanosoma brucei [3], 1.71 µM in data set [5] and 91.2 µM with HeLa. The Ratio EC50 in [8] turned out to be 3. The selectivity ratio in data set [2] was found to be 38.
In the case of `CCc1cc(C(=O)O)c(NC(=O)c2ccc([N+](=O)[O-])o2)s1`, the EC50 in data set [1] was 0.959 µM; in the data set with HeLa, more than 20 µM.
Turning to `O=C(Nc1ccc(O)c(C(F)(F)F)c1)c1ccc([N+](=O)[O-])o1`, the EC50 was 2.2 µM in data set [1] and more than 20 µM in the data set on HeLa. Further, the selectivity ratio in data set [2] was more than 9.
Regarding `CCc1cc(C(N)=O)c(NC(=O)c2ccc([N+](=O)[O-])o2)s1`, the EC50 was 0.0231 µM in [5], 0.0173 µM in data set [1] and more than 20 µM in the data set with HeLa. In addition, the selectivity ratio in data set [2] was more than 1160.
In the case of `C=CCOc1ccc(NC(=O)c2ccc([N+](=O)[O-])o2)cc1C(F)(F)F`, the EC50 in the data set on Trypanosoma brucei [3] is 0.0293 µM; in [5] it was 0.0029 µM; in data set [1], 0.0024 µM; in the data set on HeLa it was more than 20 µM; in the data set with Trypanosoma brucei [9], 0.0078 µM. Moreover, the Ratio EC50 in [8] stood at 14; in [7], 1000; in data set [4], 3. Also, the selectivity ratio in [2] was more than 8330.
The molecule `Nc1nc(N)nc(Nc2ccc([As]3SCC(CO)S3)cc2)n1` (stereo not given) [MELARSOPROL] gave an EC50 in data set [5] of 0.0078 µM.
On to `O=C(NCc1ccccc1)c1ccc([N+](=O)[O-])o1`, for which the EC50 is 0.0273 µM in data set [1] and more than 20 µM in the data set with HeLa. In [2], the selectivity ratio was more than 732.
In the case of `O=C(Nc1ccc(O)cc1)c1ccc([N+](=O)[O-])o1`, the EC50 in data set [1] is 0.394 µM; with HeLa, more than 20 µM. For the same molecule, in [2], the selectivity ratio was more than 50.
